# High-throughput results: PubChem BioAssay, The Scripps Research Institute Molecular Screening Center
# Hits are enriched below; roughly 1.5% of the tested compounds scored in any of these assays.
# OXTR potentiate – potentiates the human oxytocin receptor response | CHO-OTR cells, Fluo-8 calcium fluorescence, potentiator mode; 0% = oxytocin EC15, 100% = EC100 | AID 2445 | actives 0.061% (n = 320,000) | activation, % at 3 µM | P30559;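 active = activation above that plate's cutoff, the mean activation of tested compounds plus 3 SD, cut at about 6.6% in these data, passing the limit was not always enough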
# Target sequence (P30559 whole entry, looked up): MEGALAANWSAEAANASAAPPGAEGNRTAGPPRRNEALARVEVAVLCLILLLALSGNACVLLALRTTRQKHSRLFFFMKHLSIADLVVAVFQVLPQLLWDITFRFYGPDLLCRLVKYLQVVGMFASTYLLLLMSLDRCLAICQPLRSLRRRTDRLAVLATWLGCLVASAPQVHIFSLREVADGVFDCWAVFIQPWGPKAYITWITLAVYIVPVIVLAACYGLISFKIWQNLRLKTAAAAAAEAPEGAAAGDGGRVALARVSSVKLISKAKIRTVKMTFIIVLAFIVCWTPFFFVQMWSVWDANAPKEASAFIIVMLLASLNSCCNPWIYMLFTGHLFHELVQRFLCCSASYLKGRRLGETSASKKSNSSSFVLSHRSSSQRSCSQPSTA
#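 System: human OTR in CHO cells; Also added: sub-maximal oxytocin, roughly EC15; Timing: compound 6 min at room temperature before oxytocin, 100 s read; Technique: Fluo-8 intracellular calcium fluorescence, ex 470-495, em 515-575 nm; Controls: oxytocin EC15 low and EC100 high; Replication: singlicate.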
# V1aR counter – V1a receptor agonism, counter-screen for OXTR agonists; activation, % at 3 µM; actives 0.25% (n = 320,000); CHO-V1R cells, Fluo-8 calcium fluorescence, agonist mode; 0% DMSO, 100% 3 nM vasopressin;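 active = activation above the mean activation of all tested compounds plus 3 SD, per screening run, cut at about 20% in these data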;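 note: signal is peak over basal fluorescence ratio across a 100 second FLIPR read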
# OXTR agonist – activates the human oxytocin receptor; CHO-OTR cells, Fluo-8 calcium fluorescence; normalized: DMSO 0%, oxytocin 100%; activation, % at 3 µM; AID 2435; actives 0.32% (n = 320,000); P30559;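 active = activation above the mean of all tested compounds plus 3 SD, cutoff set per screening run, cut at about 20% in these data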;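 note: peak over basal fluorescence ratio from a 100 s FLIPR kinetic read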
# M4 PAM – potentiates acetylcholine response at human M4 receptor. P08173. actives 0.4% (n = 360,000). CHO-K1 hM4/Gqi5, Fluo-8 calcium fluorescence, ACh EC20; 0% = ACh EC20, 100% = maximal ACh. activation, % at 3 µM. AID 624126;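 active = activation above its plate's cutoff, the mean activation of sample wells plus 3 SD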
# M4 ag – CHRM4 agonism in calcium assay | activation, % at 3 µM | P08173 | AID 624127 | actives 0.14% (n = 360,000) | CHO-K1 hM4/Gqi5, Fluo-8 calcium fluorescence; vehicle 0%, full acetylcholine response 100%;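 active = activation above the run mean over all test wells plus 3 SD, cut at about 32% in these data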;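 note: peak over basal fluorescence ratio per well then scaled between controls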
# M4 antag – CHRM4 antagonism in calcium assay; CHO-hM4 cells, ACh EC80, Fluo-8 calcium fluorescence; P08173; AID 624125; actives 0.73% (n = 360,000); inhibition, % at 3 µM;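 active = inhibition above its plate's cutoff, the mean inhibition of sample wells plus 3 SD, cut at about 27% in these data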
# Hits are given with their value; – = inactive; · = no result shown.
SMILES,OXTR potentiate,V1aR counter,OXTR agonist,M4 PAM,M4 ag,M4 antag
C[C@@H]1CN([C@H](C)CO)C(=O)CCCn2nncc2CO[C@H]1CN(C)Cc1ccc(Oc2ccccc2)cc1,·,·,·,–,–,37
N=c1c2c(-c3ccccc3)c(-c3ccccc3)n(Cc3ccco3)c2ncn1Cc1ccccc1,–,23,21,–,–,–
O=C(Nc1ccc(Br)c(C(F)(F)F)c1)c1ccc(C(F)(F)F)cc1,–,–,–,–,–,34
CCN(CC)CCn1c(=S)[nH]c2cc(C(=O)N3CC=C(c4ccccc4)CC3)ccc2c1=O,–,–,–,·,·,·
O=C(OCn1ncc(Cl)c(Cl)c1=O)c1ccccc1Cl,17.0,–,–,–,–,–
CCOc1ccc(C(=O)Nc2cnn(Cc3ccc(Cl)c(Cl)c3)c2)cc1,–,–,–,–,–,–
CCC1CCC(C(=O)NC(CCSC)C(=O)NCCN(CC(C)C)CC(C)C)CC1 (stereo unspecified),–,–,–,–,–,–
O=C(NCCCc1ccccc1)c1ccc(Br)o1,–,–,–,31,–,–
CCCCc1c(-c2ccc(OC)cc2)ncn1CCc1ccccc1OC,·,·,·,–,–,33
CCN(CC)CCOC(=O)C(c1ccccc1)C1CCCCC1 (stereo unspecified),–,–,–,–,–,100.1
CC(Oc1ccc2c3c(c(=O)oc2c1)CCC3)C(=O)NCc1cccnc1 (stereo unspecified),–,–,–,18.8,–,–
CN1CCN(C2=Cc3ccccc3Sc3cc(F)c(F)cc32)CC1,–,–,–,–,–,–
CCN1C(=O)/C(=C\N2CCCCCC2)SC1=S,–,–,–,–,–,69.3
COc1ccc(CCNC(=O)c2cc(-c3cc(C)cc(C)c3O)n[nH]2)cc1OC,–,–,–,–,–,39
O=c1[nH]c(C2CCN(S(=O)(=O)c3ccccc3)CC2)nc2c1nnn2Cc1ccccc1,–,–,–,–,–,67.0
CC1(C(=O)NS(=O)(=O)c2ccccc2Cl)CCN1C(=O)CCc1ccccc1 (stereo unspecified),·,·,·,–,–,–
Cc1noc(C)c1COc1ccc(C(=O)Nc2cccnc2)cc1,·,·,·,–,–,32
CCCC(=O)N(c1ccccc1)C1C=CS(=O)(=O)C1 (stereo unspecified),–,–,–,–,–,–
CC(C)(C)c1ccc(C(=O)N2CCOC23CCCCC3)cc1,·,·,·,–,–,–
COc1ccc(C(=O)OC2CCN(C)CC2)cc1,–,–,–,30.8,–,–
OCCCc1nc2n(n1)C(c1cccs1)C=C(c1ccc(Br)cc1)N2 (stereo unspecified),–,109,160,·,·,·
O=C(Nc1ccccc1)N(c1ccccc1)C1C=CS(=O)(=O)C1 (stereo unspecified),–,–,–,–,–,45
Cc1ccc(Sc2ccc(S(=O)(=O)Nc3ccc(C(=O)O)cc3)cc2)cc1C,–,21,25,–,–,–
O=C(NC(=S)NNC(=O)c1ccco1)c1ccc(Br)cc1,–,–,–,–,–,–
CCOC(=O)/C(C(=Nc1ccccc1)Nc1ccccc1)=C(\C)O,–,–,–,–,–,–
SMILES,OXTR potentiate,V1aR counter,OXTR agonist,M4 PAM,M4 ag,M4 antag
COc1ccc(OC)c(-c2cnc(OC(C)(C)C)nc2OC(C)(C)C)c1,–,–,–,–,–,–
CC(C)(C)C(=O)Nc1scc(-c2ccc(-c3ccccc3)cc2)c1C(=O)O,–,39,26,–,–,–
COc1ccc(CNCc2cn(-c3cccc(F)c3)nc2-c2ccc(C)o2)cc1,–,–,–,–,–,34.1
CC(=O)[C@@]1(O)CC[C@H]2[C@@H]3CCC4=CC(=O)CC[C@]4(C)[C@H]3[C@@H](O)C[C@@]21C,–,–,–,–,–,–
COc1cccc(-c2sc3ccccc3c2-c2ccc(OCCN3CCCC3)cc2)c1,–,–,–,–,–,–
O=[N+]([O-])c1cccc(COc2ccc(CN3CCOCC3)cc2)c1,·,·,·,–,–,–
CC(C)OC(=O)c1c2c(n3ccccc13)C(=O)c1ccccc1C2=O,–,31,25,–,–,–
COc1cccc(-c2oc3c(c2-c2ccc(Br)nc2)C(O)CCC3)c1 (stereo unspecified),·,·,·,–,–,–
C[C@H]1CN([C@@H](C)CO)C(=O)CCCn2nncc2CO[C@H]1CN(C)S(=O)(=O)c1ccc(F)cc1,·,·,·,–,–,–
CCC(=C(c1ccc(OC)cc1)c1ccc(OC)cc1)c1cn(CC(O)CN2CCN(C)CC2)c2ccccc12 (stereo unspecified),–,–,–,–,–,–
CSc1sc(C(=O)NCC2CC2)c(-c2cccs2)c1C#N,–,–,–,17,–,–
C[C@@H]1CN([C@@H](C)CO)C(=O)CCCn2nncc2CO[C@H]1CN(C)Cc1ccc(Oc2ccccc2)cc1,·,·,·,–,–,31
COC(=O)c1ccccc1NC(=S)N(Cc1ccc2c(c1)OCO2)Cc1cc2cc(OC)ccc2[nH]c1=O,–,–,–,–,–,–
Cc1cc(C(=O)N(C)CC(=O)Nc2ccccc2C(F)(F)F)c(C)o1,–,–,–,–,–,–
CC(C)C#Cc1cnc2c(c1)C(=O)N([C@@H](C)CO)C[C@@H](C)[C@H](CN(C)Cc1cccc(F)c1)O2,·,·,·,–,–,–
CC(C)C12CN3CC(C(C)C)(CN(C1)C3c1ccccc1)C2O (stereo unspecified),–,–,–,32.4,–,–
Cc1ccc(C(O)(CCN2CCCCC2)c2ccccc2)cc1 (stereo unspecified),–,–,–,–,–,93
Cc1ccc(-c2noc(-c3ccoc3C)n2)cc1,–,–,–,–,–,–
O=c1[nH]c(C2CCN(S(=O)(=O)c3ccc([N+](=O)[O-])cc3)CC2)nc2c1nnn2Cc1ccccc1,–,–,–,–,–,–
C/C=C(\C)C(=O)OC1[C@H](OC(C)=O)C2(CO)C(CC1(C)C)C1=CCC3C4(C)CCC(O[C@@H]5O[C@H](C(=O)O)[C@@H](O[C@@H]6O[C@H](CO)[C@@H](O)[C@H](O)[C@H]6O)[C@H](O)[C@H]5O[C@H]5O[C@H](CO)[C@@H](O)[C@H](O)[C@H]5O)[C@](C)(CO)C4CCC3(C)[C@]1(C)C[C@H]2O (stereo partly specified),·,·,·,–,133.4,90.7
CCCNS(=O)(=O)c1ccc(OCC(=O)Nc2ccc3c(c2)OCO3)cc1,–,–,–,–,–,45
CSc1n[nH]c(NCc2cccs2)n1,–,–,–,–,–,–
CC(C)(C)c1ccc(C(O)c2ncc(-c3ccccc3F)[nH]2)cc1 (stereo unspecified),·,·,·,–,–,–
COc1ccc([C@H]2CC(=O)C=C(c3ccc(C(=O)O)cc3)C2)cc1OC,–,–,–,–,–,–
COc1ccc(CC(=O)OCC(=O)Nc2ncc(Cl)c(C)c2Cl)cc1,·,·,·,–,–,–
O=c1[nH]c(C2CCN(S(=O)(=O)c3ccc(S(=O)(=O)NC4CC4)cc3)CC2)nc2c1nnn2Cc1cccc(F)c1,–,–,–,–,–,44.9
